Measurements as given in ChEMBL document CHEMBL3526049 (Drug Metab Dispos, 2012).

How the values were obtained:
[1] = tested on: Brain; assay: Drug uptake in MDR1A knockout Sprague-Dawley rat brain at 1 mg/kg, iv; assay type: ADME, organism-based; set-up: dose 1 mg/kg, route intravenous; conditions: in vivo
[2] = Half life in MRP2 knockout Sprague-Dawley rat at 5 mg/kg, po by LC-MS/MS analysis; assay type: ADME, organism-based; set-up: dose 5 mg/kg, route oral; conditions: in vivo
In short: (§1)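 Male Sprague-Dawley rats (knockouts age- and weight-matched to wild type), femoral-artery and vein cannulated, recovered ≥2 days. IV/oral crossover: 1 mg/kg IV bolus on day 0, then after a 3-day washout 5 mg/kg oral gavage in 10 ml/kg 50% Cremophor EL in ethanol. Arterial plasma 0–24 h, protein-precipitated, LC-MS/MS (positive ion, 1–5000 ng/ml). Noncompartmental analysis; n=5–9.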

[3] = AUC (infinity) in BCRP knockout Sprague-Dawley rat at 1 mg/kg, iv by LC-MS/MS analysis; assay type: ADME, organism-based; set-up: time infinity, dose 1 mg/kg, route intravenous; conditions: plasma
[4] = AUC (infinity) in MRP2 knockout Sprague-Dawley rat at 5 mg/kg, po by LC-MS/MS analysis; assay type: ADME, organism-based; set-up: time infinity, dose 5 mg/kg, route oral; conditions: plasma; in short: as §1
[5] = Tmax in wild-type Sprague-Dawley rat at 5 mg/kg, po by LC-MS/MS analysis; assay type: ADME, organism-based; set-up: dose 5 mg/kg, route oral; conditions: in vivo; in short: as §1
[6] = AUC (infinity) in BCRP knockout Sprague-Dawley rat at 5 mg/kg, po by LC-MS/MS analysis; assay type: ADME, organism-based; set-up: time infinity, dose 5 mg/kg, route oral; conditions: plasma; in short: as §1
[7] = AUC (infinity) in MDR1A knockout Sprague-Dawley rat at 5 mg/kg, po by LC-MS/MS analysis; assay type: ADME, organism-based; set-up: time infinity, dose 5 mg/kg, route oral; conditions: plasma
[8] = Drug excretion in bile duct-cannulated MDR1A knockout Sprague-Dawley rat bile at 1 mg/kg, iv up to 24 hrs; assay type: ADME, organism-based; set-up: dose 1 mg/kg, route intravenous; conditions: read-out: Drug excretion
In short: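 Male Sprague-Dawley Mdr1a knockout rats with bile duct and femoral cannulas, housed in metabolism cages. […] Urine, bile and feces were collected in total over 0–24 h, and cage wash was taken at 24 h.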

[9] = tested on: Kidney; assay: Drug uptake in MDR1A knockout Sprague-Dawley rat kidney at 1 mg/kg, iv; assay type: ADME, organism-based; set-up: dose 1 mg/kg, route intravenous; conditions: in vivo
[10] = Clearance in wild-type Sprague-Dawley rat at 1 mg/kg, iv by LC-MS/MS analysis; conditions: in vivo
[11] = Drug excretion in bile duct-cannulated MRP2 knockout Sprague-Dawley rat urine at 1 mg/kg, iv up to 24 hrs; assay type: ADME, organism-based; set-up: dose 1 mg/kg, route intravenous; conditions: read-out: Drug excretion
In short: (§2)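 Male Sprague-Dawley rats with bile-duct and femoral cannulation, housed in metabolism cages. Given an IV bolus of 1 mg/kg in 2 ml/kg 50% Cremophor EL in ethanol. Urine, bile and feces collected in toto 0–24 h, with cage wash at 24 h. Amounts quantified by LC-MS/MS and expressed as % of dose; n=6–12.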

[12] = Drug excretion in bile duct-cannulated wild-type Sprague-Dawley rat urine at 1 mg/kg, iv up to 24 hrs; assay type: ADME, organism-based; set-up: dose 1 mg/kg, route intravenous; conditions: read-out: Drug excretion; in short: as §2
[13] = AUC (infinity) in wild-type Sprague-Dawley rat at 5 mg/kg, po by LC-MS/MS analysis; assay type: ADME, organism-based; set-up: time infinity, dose 5 mg/kg, route oral; conditions: plasma; in short: as §1
[14] = Volume of distribution at steady state in BCRP knockout Sprague-Dawley rat at 1 mg/kg, iv by LC-MS/MS analysis; assay type: ADME, organism-based; set-up: dose 1 mg/kg, route intravenous; conditions: in vivo, read-out: Vdss
In short: (§3)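 Male Sprague-Dawley rats (knockout or wild type matched for age and weight), femoral artery and vein cannulated, at least 2 days recovery. Crossover design: IV bolus 1 mg/kg on day 0 (saline with 0.2 M equivalents HCl), oral gavage 10 mg/kg on day 3 (water with 0.2 M equivalents HCl). Arterial plasma sampled to 24 h (Mdr1a oral arm to 4 h). Analysed by LC-MS/MS and noncompartmental analysis.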

[15] = Half life in BCRP knockout Sprague-Dawley rat at 5 mg/kg, po by LC-MS/MS analysis; assay type: ADME, organism-based; set-up: dose 5 mg/kg, route oral; conditions: in vivo; in short: as §1
[16] = Cmax in BCRP knockout Sprague-Dawley rat at 5 mg/kg, po by LC-MS/MS analysis; assay type: ADME, organism-based; set-up: dose 5 mg/kg, route oral; conditions: in vivo; in short: as §1
[17] = Oral bioavailability in MRP2 knockout Sprague-Dawley rat at 5 mg/kg by LC-MS/MS analysis; assay type: ADME, organism-based; conditions: in vivo; in short: as §1
[18] = tested on: Brain; assay: Drug uptake in BCRP knockout Sprague-Dawley rat brain at 1 mg/kg, iv; assay type: ADME, organism-based; set-up: dose 1 mg/kg, route intravenous; conditions: in vivo
[19] = Cmax in wild-type Sprague-Dawley rat at 5 mg/kg, po by LC-MS/MS analysis; assay type: ADME, organism-based; set-up: dose 5 mg/kg, route oral; conditions: in vivo; in short: as §1
[20] = tested on: Liver; assay: Drug uptake in MDR1A knockout Sprague-Dawley rat liver at 1 mg/kg, iv; assay type: ADME, organism-based; set-up: dose 1 mg/kg, route intravenous; conditions: in vivo
[21] = tested on: Rattus norvegicus; assay: Clearance in MRP2 knockout Sprague-Dawley rat at 1 mg/kg, iv by LC-MS/MS analysis; conditions: in vivo
[22] = Tmax in BCRP knockout Sprague-Dawley rat at 5 mg/kg, po by LC-MS/MS analysis; assay type: ADME, organism-based; set-up: dose 5 mg/kg, route oral; conditions: in vivo; in short: as §1
[23] = Half life in BCRP knockout Sprague-Dawley rat at 1 mg/kg, iv by LC-MS/MS analysis; assay type: ADME, organism-based; set-up: dose 1 mg/kg, route intravenous; conditions: in vivo; in short: as §3
[24] = Cmax in MRP2 knockout Sprague-Dawley rat at 5 mg/kg, po by LC-MS/MS analysis; assay type: ADME, organism-based; set-up: dose 5 mg/kg, route oral; conditions: in vivo; in short: as §1
[25] = Drug excretion in bile duct-cannulated wild-type Sprague-Dawley rat bile at 1 mg/kg, iv up to 24 hrs; assay type: ADME, organism-based; set-up: dose 1 mg/kg, route intravenous; conditions: read-out: Drug excretion; in short: as §2
[26] = tested on: Rattus norvegicus; assay: AUC (infinity) in MRP2 knockout Sprague-Dawley rat at 1 mg/kg, iv by LC-MS/MS analysis; assay type: ADME, organism-based, Plasma; set-up: time infinity, dose 1 mg/kg, route intravenous; conditions: in vivo

CC(=O)O[C@H]1C(=O)[C@@]2(C)[C@H]([C@H](OC(=O)c3ccccc3)[C@]3(O)C[C@H](OC(=O)[C@H](O)[C@@H](NC(=O)c4ccccc4)c4ccccc4)C(C)=C1C3(C)C)[C@]1(OC(C)=O)CO[C@@H]1C[C@@H]2O [PACLITAXEL]
Drug uptake [1]: Active
half-life [2]: 9.4 h
AUC(0-inf) [3]: 171 ng·h/mL
AUC(0-inf) [4]: 622 ng·h/mL
Tmax [5]: 0.8 h
AUC(0-inf) [6]: 113 ng·h/mL
AUC(0-inf) [7]: 746 ng·h/mL
dose excreted at 24 h [8]: 0%
Drug uptake [9]: Active
clearance [10]: 112 mL/min/kg
dose excreted at 24 h [11]: 4.5%
dose excreted at 24 h [12]: 3.1%
AUC(0-inf) [13]: 88 ng·h/mL
Vd [14]: 29.1 L/kg
half-life [15]: 5.3 h
Cmax [16]: 40 ng/mL
bioavailability [17]: 27%
Drug uptake [18]: Active
Cmax [19]: 30 ng/mL
Drug uptake [20]: Active
CL [21]: 152 mL/min/kg
Tmax [22]: 0.9 h
half-life [23]: 6.4 h
Cmax [24]: 151 ng/mL
dose excreted at 24 h [25]: 0.5%
AUC [26]: 375 ng·h/mL
